# Measured values: ChEMBL document CHEMBL1909512, “Indolin-2-one p38α inhibitors III: bioisosteric amide replacement” (Bioorg Med Chem Lett, 2011)
# pIC50: −log10 of the molar value.
# Tested on: Blood
# Assay: Inhibition of LPS-induced TNFalpha release in human whole blood after 24 hrs by ELISA
# Format: functional, tissue-based
# Details: not given
row,pIC50,Structure (SMILES)
1,8.70,Cc1ccc2c(NC3CC3)noc2c1-c1ccc2c(c1)NC(=O)C21CCCC1
2,7.03,Cc1nnc(-c2ccc(C)c(-c3ccc4c(c3)NC(=O)C43CCOCC3)c2)[nH]1
3,6.60,Cc1ccc(-c2ncn[nH]2)cc1-c1ccc2c(c1)NC(=O)C21CCCC1

row,Structure (SMILES),pIC50
1,Cc1ccc2c(NC3CC3)noc2c1-c1ccc2c(c1)NC(=O)C21CCOCC1,8.08
2,O=C1Nc2cc(-c3cccc4c(NC5CC5)noc34)ccc2C12CCCC2,5.90

# Tested on: CHO
# Assay: Cytotoxicity against CHO cells
# Format: cell-based
# Details: Cricetulus griseus
row,Structure (SMILES),pIC50
1,Cc1ccc2c(NC3CC3)noc2c1-c1ccc2c(c1)NC(=O)C21CCOCC1,4.31

# Target: T1, RAF proto-oncogene serine/threonine-protein kinase (Homo sapiens, UniProt P04049)
# T1 sequence (P04049 whole entry): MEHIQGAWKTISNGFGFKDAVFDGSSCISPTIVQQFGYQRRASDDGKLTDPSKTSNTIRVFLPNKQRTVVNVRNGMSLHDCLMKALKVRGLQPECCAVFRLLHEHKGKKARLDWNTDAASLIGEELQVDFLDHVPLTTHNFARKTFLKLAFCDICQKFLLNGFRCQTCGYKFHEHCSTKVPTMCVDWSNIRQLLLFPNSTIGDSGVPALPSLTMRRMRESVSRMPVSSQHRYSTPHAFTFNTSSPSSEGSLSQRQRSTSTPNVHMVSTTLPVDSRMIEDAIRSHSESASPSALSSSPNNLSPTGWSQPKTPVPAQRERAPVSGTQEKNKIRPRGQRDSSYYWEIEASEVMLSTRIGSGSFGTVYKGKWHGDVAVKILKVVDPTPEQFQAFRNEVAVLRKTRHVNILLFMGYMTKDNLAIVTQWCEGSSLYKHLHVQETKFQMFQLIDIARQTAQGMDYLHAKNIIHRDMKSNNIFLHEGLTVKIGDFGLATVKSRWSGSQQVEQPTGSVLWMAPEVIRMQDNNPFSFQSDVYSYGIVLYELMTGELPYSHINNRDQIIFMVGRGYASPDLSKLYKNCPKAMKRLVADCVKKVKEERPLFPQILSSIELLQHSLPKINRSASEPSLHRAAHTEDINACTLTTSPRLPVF
# Assay: Inhibition of cRaf
# Details: not given
row,pIC50,Structure (SMILES)
1,5.80,Cc1nnc(-c2ccc(C)c(-c3ccc4c(c3)NC(=O)C43CCOCC3)c2)[nH]1

# Tested on: not listed separately
# Assay: Half life in rat at 1 mg/kg, iv
# Format: ADME, organism-based
# Parameters: dose 1 mg/kg, route intravenous
# Details: in vivo
row,Structure (SMILES),half-life
1,Cc1ccc2c(NC3CC3)noc2c1-c1ccc2c(c1)NC(=O)C21CCOCC1,2.9 h
2,Cc1nnc(-c2ccc(C)c(-c3ccc4c(c3)NC(=O)C43CCOCC3)c2)[nH]1,3.1 h

# Tested on: Rattus norvegicus
# Assay: Antiinflammatory activity in rat assessed as inhibition of LPS-induced TNFalpha production plasma administered orally 1 hr prior to LPS challenge measured after 1.5 hrs by ELISA
# Format: functional
# Details: not given
row,Structure (SMILES),inhibition
1,Cc1nnc(-c2ccc(C)c(-c3ccc4c(c3)NC(=O)C43CCOCC3)c2)[nH]1,Dose-dependent effect

# Same assay, conditions: po
row,Structure (SMILES),ED50
1,Cc1nnc(-c2ccc(C)c(-c3ccc4c(c3)NC(=O)C43CCOCC3)c2)[nH]1,0.69 mg/kg

# Tested on: not listed separately
# Assay: Cmax in rat at 1 mg/kg, iv
# Format: ADME, organism-based
# Parameters: dose 1 mg/kg, route intravenous
# Details: in vivo
row,Structure (SMILES),Cmax
1,Cc1ccc2c(NC3CC3)noc2c1-c1ccc2c(c1)NC(=O)C21CCOCC1,1480 ng/mL
2,Cc1nnc(-c2ccc(C)c(-c3ccc4c(c3)NC(=O)C43CCOCC3)c2)[nH]1,1720 ng/mL

# Target: T2, Cytochrome P450 1A2 (Homo sapiens, UniProt P05177)
# T2 sequence (P05177 whole entry): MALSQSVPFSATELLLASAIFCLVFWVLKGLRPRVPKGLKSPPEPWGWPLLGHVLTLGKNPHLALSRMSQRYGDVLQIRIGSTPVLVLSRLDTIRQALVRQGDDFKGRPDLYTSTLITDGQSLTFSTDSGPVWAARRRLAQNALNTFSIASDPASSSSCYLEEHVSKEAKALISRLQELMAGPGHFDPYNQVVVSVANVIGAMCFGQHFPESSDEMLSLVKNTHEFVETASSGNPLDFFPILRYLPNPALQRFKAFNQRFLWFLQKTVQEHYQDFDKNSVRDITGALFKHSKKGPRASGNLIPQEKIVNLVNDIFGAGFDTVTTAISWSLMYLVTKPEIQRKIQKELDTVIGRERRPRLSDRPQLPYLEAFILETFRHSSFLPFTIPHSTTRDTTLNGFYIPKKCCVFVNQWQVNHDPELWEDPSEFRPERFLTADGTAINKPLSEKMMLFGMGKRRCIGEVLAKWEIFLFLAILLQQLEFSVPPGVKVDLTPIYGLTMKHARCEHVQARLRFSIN
# Assay: Inhibition of human CYP1A2
# Format: ADME
# Details: not given
row,pIC50,Structure (SMILES)
1,< 4.60,Cc1nnc(-c2ccc(C)c(-c3ccc4c(c3)NC(=O)C43CCOCC3)c2)[nH]1

# Tested on: not listed separately
# Assay: Volume of distribution at steady state in rat at 1 mg/kg, iv
# Format: ADME, organism-based
# Parameters: dose 1 mg/kg, route intravenous
# Details: in vivo, read-out: Vdss
row,Structure (SMILES),Vd
1,Cc1ccc2c(NC3CC3)noc2c1-c1ccc2c(c1)NC(=O)C21CCOCC1,0.8 L/kg
2,Cc1nnc(-c2ccc(C)c(-c3ccc4c(c3)NC(=O)C43CCOCC3)c2)[nH]1,1 L/kg

# Tested on: Liver microsomes
# Assay: Metabolic stability in human liver microsomes in absence of NADPH
# Format: ADME, Microsome
# Details: not given
row,Stability,Structure (SMILES)
1,Stable,Cc1noc(-c2ccc(C)c(-c3ccc4c(c3)NC(=O)C43CCCC3)c2)n1
2,Stable,Cc1nnc(-c2ccc(C)c(-c3ccc4c(c3)NC(=O)C43CCOCC3)c2)[nH]1

# Tested on: not listed separately
# Assay: Apparent passive permeability from basolateral to apical side of the human Caco2 cells at 12.5 uM
# Format: ADME, cell-based
# Details: Caco-2
# Procedure, shortened: (§1)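 Passive permeability across Caco-2 monolayer measured with 12.5 µM test compound in both directions (apical-to-basal and basal-to-apical); Papp reported in 10^-6 cm/s.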
row,Structure (SMILES),Papp B→A at 12.5 µM
1,Cc1ccc2c(NC3CC3)noc2c1-c1ccc2c(c1)NC(=O)C21CCOCC1,16 ×10⁻⁶ cm/s
2,Cc1nnc(-c2ccc(C)c(-c3ccc4c(c3)NC(=O)C43CCOCC3)c2)[nH]1,27 ×10⁻⁶ cm/s

# Target: Cytochrome P450 3A4 (Homo sapiens, UniProt P08684)
# Assay: Inhibition of human CYP3A4
# Format: ADME
# Details: not given
row,pIC50,Structure (SMILES)
1,< 4.60,Cc1nnc(-c2ccc(C)c(-c3ccc4c(c3)NC(=O)C43CCOCC3)c2)[nH]1

# Target: hERG (Homo sapiens, UniProt Q12809)
# Sequence (Q12809 whole entry): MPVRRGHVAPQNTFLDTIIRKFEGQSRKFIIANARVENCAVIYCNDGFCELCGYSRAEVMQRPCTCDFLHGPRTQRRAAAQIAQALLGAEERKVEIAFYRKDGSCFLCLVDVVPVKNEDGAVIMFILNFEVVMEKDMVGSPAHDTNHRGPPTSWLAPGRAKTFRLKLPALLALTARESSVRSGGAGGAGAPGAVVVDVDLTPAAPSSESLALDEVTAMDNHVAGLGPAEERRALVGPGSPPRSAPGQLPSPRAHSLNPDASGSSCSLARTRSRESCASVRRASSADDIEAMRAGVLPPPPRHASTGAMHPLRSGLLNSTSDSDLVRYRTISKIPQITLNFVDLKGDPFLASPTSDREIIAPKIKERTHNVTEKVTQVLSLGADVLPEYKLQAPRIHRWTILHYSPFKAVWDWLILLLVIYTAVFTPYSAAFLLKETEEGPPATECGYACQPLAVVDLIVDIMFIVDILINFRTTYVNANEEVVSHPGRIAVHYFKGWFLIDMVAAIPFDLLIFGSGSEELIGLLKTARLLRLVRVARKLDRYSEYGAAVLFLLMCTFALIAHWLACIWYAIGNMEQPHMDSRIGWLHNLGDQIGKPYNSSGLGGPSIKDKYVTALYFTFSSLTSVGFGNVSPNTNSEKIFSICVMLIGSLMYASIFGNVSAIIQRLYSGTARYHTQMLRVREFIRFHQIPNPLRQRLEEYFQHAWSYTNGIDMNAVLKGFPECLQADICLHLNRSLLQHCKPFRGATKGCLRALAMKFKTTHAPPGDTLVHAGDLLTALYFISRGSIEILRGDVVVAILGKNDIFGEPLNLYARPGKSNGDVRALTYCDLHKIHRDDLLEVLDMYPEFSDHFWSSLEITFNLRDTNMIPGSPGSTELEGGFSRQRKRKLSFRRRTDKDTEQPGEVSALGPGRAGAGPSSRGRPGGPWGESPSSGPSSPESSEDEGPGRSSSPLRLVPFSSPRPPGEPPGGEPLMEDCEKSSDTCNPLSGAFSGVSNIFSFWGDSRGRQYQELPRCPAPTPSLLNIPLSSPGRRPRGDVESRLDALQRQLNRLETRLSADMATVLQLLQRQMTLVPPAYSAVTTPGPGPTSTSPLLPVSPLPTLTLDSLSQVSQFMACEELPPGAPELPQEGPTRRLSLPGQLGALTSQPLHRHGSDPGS
# Assay: Inhibition of human ERG expressed in HEK293 cells at 10 uM
# Format: cell-based
# Details: HEK293 cells that express hERG
row,Structure (SMILES),inhibition at 10 µM
1,Cc1nnc(-c2ccc(C)c(-c3ccc4c(c3)NC(=O)C43CCOCC3)c2)[nH]1,49%

# Tested on: not listed separately
# Assay: Metabolic stability in human liver microsomes assessed as compound turnover at 5 uM after 30 mins in presence of NADPH
# Format: ADME, Microsome
# Details: read-out: Drug metabolism
row,Structure (SMILES),"metabolised at 0.5 h, 5 µM"
1,Cc1ccc2c(NC3CC3)noc2c1-c1ccc2c(c1)NC(=O)C21CCOCC1,26%
2,Cc1nnc(-c2ccc(C)c(-c3ccc4c(c3)NC(=O)C43CCOCC3)c2)[nH]1,< 5%

# Target: Cytochrome P450 2D6 (Homo sapiens, UniProt P10635)
# Sequence (P10635 whole entry): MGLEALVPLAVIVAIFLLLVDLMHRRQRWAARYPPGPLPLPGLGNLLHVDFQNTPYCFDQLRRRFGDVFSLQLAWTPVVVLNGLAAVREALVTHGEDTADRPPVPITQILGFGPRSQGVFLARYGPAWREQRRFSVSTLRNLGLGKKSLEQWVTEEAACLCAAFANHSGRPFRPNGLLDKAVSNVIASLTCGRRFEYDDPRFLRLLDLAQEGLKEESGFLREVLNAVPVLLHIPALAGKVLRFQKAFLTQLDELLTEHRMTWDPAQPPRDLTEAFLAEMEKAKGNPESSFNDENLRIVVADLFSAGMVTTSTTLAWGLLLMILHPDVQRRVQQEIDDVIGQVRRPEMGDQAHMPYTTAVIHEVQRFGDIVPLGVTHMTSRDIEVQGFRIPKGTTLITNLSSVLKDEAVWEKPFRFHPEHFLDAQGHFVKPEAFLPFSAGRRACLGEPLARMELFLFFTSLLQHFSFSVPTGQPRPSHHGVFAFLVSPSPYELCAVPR
# Assay: Inhibition of human CYP2D6
# Format: ADME
# Details: not given
row,pIC50,Structure (SMILES)
1,< 4.60,Cc1nnc(-c2ccc(C)c(-c3ccc4c(c3)NC(=O)C43CCOCC3)c2)[nH]1

# Target: T3, 5-hydroxytryptamine receptor 1B (Homo sapiens, UniProt P28222)
# T3 sequence (P28222 whole entry): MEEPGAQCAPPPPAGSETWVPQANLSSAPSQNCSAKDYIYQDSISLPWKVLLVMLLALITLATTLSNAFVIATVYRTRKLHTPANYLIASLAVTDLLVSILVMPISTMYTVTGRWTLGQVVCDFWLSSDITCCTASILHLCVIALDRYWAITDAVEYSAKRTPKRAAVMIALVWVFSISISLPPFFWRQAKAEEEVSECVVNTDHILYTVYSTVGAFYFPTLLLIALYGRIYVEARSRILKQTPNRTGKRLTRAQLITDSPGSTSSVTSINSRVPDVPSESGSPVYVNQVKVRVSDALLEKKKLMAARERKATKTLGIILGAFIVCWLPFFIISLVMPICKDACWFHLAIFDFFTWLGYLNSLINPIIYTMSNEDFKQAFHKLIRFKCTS
# Details: 10 uM
row,inhibition,Structure (SMILES)
1,> 50%,Cc1nnc(-c2ccc(C)c(-c3ccc4c(c3)NC(=O)C43CCOCC3)c2)[nH]1

# Tested on: not listed separately
# Assay: AUC (0 to infinity) in rat at 10 mg/kg, po
# Format: ADME, organism-based
# Parameters: time infinity, dose 10 mg/kg, route oral
# Details: plasma
row,Structure (SMILES),AUC(0-inf)
1,Cc1ccc2c(NC3CC3)noc2c1-c1ccc2c(c1)NC(=O)C21CCOCC1,3370 ng·h/mL
2,Cc1nnc(-c2ccc(C)c(-c3ccc4c(c3)NC(=O)C43CCOCC3)c2)[nH]1,11700 ng·h/mL

# Tested on: not listed separately
# Assay: Mean residence time in rat at 1 mg/kg, iv
# Format: ADME, organism-based
# Parameters: dose 1 mg/kg, route intravenous
# Details: in vivo
row,Structure (SMILES),MRT
1,Cc1ccc2c(NC3CC3)noc2c1-c1ccc2c(c1)NC(=O)C21CCOCC1,4.6 h
2,Cc1nnc(-c2ccc(C)c(-c3ccc4c(c3)NC(=O)C43CCOCC3)c2)[nH]1,4 h

# Target: T1, RAF proto-oncogene serine/threonine-protein kinase
# Details: 10 uM
row,inhibition,Structure (SMILES)
1,> 50%,Cc1nnc(-c2ccc(C)c(-c3ccc4c(c3)NC(=O)C43CCOCC3)c2)[nH]1

# Target: T4, High affinity nerve growth factor receptor (Homo sapiens, UniProt P04629)
# Details: 10 uM
row,inhibition,Structure (SMILES)
1,> 50%,Cc1nnc(-c2ccc(C)c(-c3ccc4c(c3)NC(=O)C43CCOCC3)c2)[nH]1

# Tested on: not listed separately
# Assay: Metabolic stability in rat liver microsomes assessed as compound turnover at 5 uM after 30 mins in presence of NADPH
# Format: ADME, Microsome
# Details: read-out: Drug metabolism
# Procedure, shortened: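 5 µM test compound incubated with rat or human hepatic microsomes (1 mg/mL) plus NADPH for 30 min at 37 °C; result given as % turnover.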
row,Structure (SMILES),"metabolised at 0.5 h, 5 µM"
1,Cc1ccc2c(NC3CC3)noc2c1-c1ccc2c(c1)NC(=O)C21CCOCC1,18%
2,Cc1nnc(-c2ccc(C)c(-c3ccc4c(c3)NC(=O)C43CCOCC3)c2)[nH]1,23%

# Target: Cytochrome P450 2C19 (Homo sapiens, UniProt P33261)
# Sequence (P33261 whole entry): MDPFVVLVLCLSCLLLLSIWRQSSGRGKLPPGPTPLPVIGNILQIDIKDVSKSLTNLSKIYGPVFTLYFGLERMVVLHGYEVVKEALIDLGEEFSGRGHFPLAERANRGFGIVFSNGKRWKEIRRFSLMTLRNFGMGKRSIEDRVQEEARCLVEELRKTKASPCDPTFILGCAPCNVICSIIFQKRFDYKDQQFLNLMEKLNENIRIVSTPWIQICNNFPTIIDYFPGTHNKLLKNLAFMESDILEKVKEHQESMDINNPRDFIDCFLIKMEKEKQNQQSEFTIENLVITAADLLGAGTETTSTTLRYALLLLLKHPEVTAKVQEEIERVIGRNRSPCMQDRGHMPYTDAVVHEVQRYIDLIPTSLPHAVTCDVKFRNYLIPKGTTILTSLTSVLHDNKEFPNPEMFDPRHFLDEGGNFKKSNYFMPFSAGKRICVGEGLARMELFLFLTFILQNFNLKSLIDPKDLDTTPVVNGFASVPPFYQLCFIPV
# Assay: Inhibition of human CYP2C19
# Format: ADME
# Details: not given
row,pIC50,Structure (SMILES)
1,< 4.60,Cc1nnc(-c2ccc(C)c(-c3ccc4c(c3)NC(=O)C43CCOCC3)c2)[nH]1

# Target: T4, High affinity nerve growth factor receptor
# Assay: Inhibition of human TrkA
# Details: not given
# Target sequence in this assay (P04629 whole entry): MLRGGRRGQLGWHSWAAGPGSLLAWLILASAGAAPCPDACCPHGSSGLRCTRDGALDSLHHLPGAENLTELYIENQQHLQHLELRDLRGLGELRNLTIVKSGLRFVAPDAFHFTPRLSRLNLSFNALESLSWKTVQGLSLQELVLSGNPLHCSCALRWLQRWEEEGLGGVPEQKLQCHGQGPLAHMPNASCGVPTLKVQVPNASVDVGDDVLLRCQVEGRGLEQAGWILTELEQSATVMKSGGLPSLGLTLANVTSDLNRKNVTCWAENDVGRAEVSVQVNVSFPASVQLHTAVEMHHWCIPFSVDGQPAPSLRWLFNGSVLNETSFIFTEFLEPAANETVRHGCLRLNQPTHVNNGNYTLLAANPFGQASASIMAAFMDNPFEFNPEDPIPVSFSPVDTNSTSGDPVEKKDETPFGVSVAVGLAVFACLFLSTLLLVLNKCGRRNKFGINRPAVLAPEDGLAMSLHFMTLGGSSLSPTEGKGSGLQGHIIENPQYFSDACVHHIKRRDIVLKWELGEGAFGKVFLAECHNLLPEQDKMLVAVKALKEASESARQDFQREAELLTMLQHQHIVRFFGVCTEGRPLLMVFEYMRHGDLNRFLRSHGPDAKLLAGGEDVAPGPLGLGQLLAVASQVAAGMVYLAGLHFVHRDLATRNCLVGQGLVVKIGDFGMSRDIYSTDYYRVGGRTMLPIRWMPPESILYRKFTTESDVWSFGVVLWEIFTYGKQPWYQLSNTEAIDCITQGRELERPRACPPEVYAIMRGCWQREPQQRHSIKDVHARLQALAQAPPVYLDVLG
row,pIC50,Structure (SMILES)
1,5.11,Cc1nnc(-c2ccc(C)c(-c3ccc4c(c3)NC(=O)C43CCOCC3)c2)[nH]1

# Tested on: Liver microsomes
# Assay: Metabolic stability in human liver microsomes assessed as compound turnover at 5 uM after 30 mins in absence of NADPH
# Format: ADME, Microsome
# Details: 0.5 h
row,Structure (SMILES),Stability
1,Cc1ccc2c(NC3CC3)noc2c1-c1ccc2c(c1)NC(=O)C21CCOCC1,Stable
2,Cc1nnc(-c2ccc(C)c(-c3ccc4c(c3)NC(=O)C43CCOCC3)c2)[nH]1,Stable

# Tested on: not listed separately
# Assay: Clearance in rat at 1 mg/kg, iv
# Format: ADME, organism-based
# Parameters: dose 1 mg/kg, route intravenous
# Details: in vivo
row,Structure (SMILES),clearance
1,Cc1ccc2c(NC3CC3)noc2c1-c1ccc2c(c1)NC(=O)C21CCOCC1,3.2 mL/min/kg
2,Cc1nnc(-c2ccc(C)c(-c3ccc4c(c3)NC(=O)C43CCOCC3)c2)[nH]1,4.2 mL/min/kg

# Tested on: not listed separately
# Assay: Apparent passive permeability from apical to basolateral side of the human Caco2 cells at 12.5 uM
# Format: ADME, cell-based
# Details: Caco-2
# Procedure, shortened: as §1
row,Structure (SMILES),Papp A→B at 12.5 µM
1,Cc1ccc2c(NC3CC3)noc2c1-c1ccc2c(c1)NC(=O)C21CCOCC1,26 ×10⁻⁶ cm/s
2,Cc1nnc(-c2ccc(C)c(-c3ccc4c(c3)NC(=O)C43CCOCC3)c2)[nH]1,18 ×10⁻⁶ cm/s

# Target: T3, 5-hydroxytryptamine receptor 1B
# Assay: Inhibition of 5-HT1B
# Details: not given
row,pIC50,Structure (SMILES)
1,5.00,Cc1nnc(-c2ccc(C)c(-c3ccc4c(c3)NC(=O)C43CCOCC3)c2)[nH]1

# Tested on: not listed separately
# Assay: Oral bioavailability in rat at 10 mg/kg
# Format: ADME, organism-based
# Details: in vivo
row,Structure (SMILES),bioavailability
1,Cc1ccc2c(NC3CC3)noc2c1-c1ccc2c(c1)NC(=O)C21CCOCC1,6%
2,Cc1nnc(-c2ccc(C)c(-c3ccc4c(c3)NC(=O)C43CCOCC3)c2)[nH]1,29%

# Tested on: not listed separately
# Assay: Cmax in rat at 10 mg/kg, po
# Format: ADME, organism-based
# Parameters: dose 10 mg/kg, route oral
# Details: in vivo
row,Structure (SMILES),Cmax
1,Cc1ccc2c(NC3CC3)noc2c1-c1ccc2c(c1)NC(=O)C21CCOCC1,479 ng/mL
2,Cc1nnc(-c2ccc(C)c(-c3ccc4c(c3)NC(=O)C43CCOCC3)c2)[nH]1,1100 ng/mL

# Tested on: Liver microsomes
# Assay: Metabolic stability in rat liver microsomes in absence of NADPH
# Format: ADME, Microsome
# Details: not given
row,Stability,Structure (SMILES)
1,Stable,Cc1noc(-c2ccc(C)c(-c3ccc4c(c3)NC(=O)C43CCCC3)c2)n1
2,Stable,Cc1nnc(-c2ccc(C)c(-c3ccc4c(c3)NC(=O)C43CCOCC3)c2)[nH]1

# Tested on: not listed separately
# Assay: AUC (0 to infinity) in rat at 1 mg/kg, iv
# Format: ADME, organism-based
# Parameters: time infinity, dose 1 mg/kg, route intravenous
# Details: plasma
row,Structure (SMILES),AUC(0-inf)
1,Cc1ccc2c(NC3CC3)noc2c1-c1ccc2c(c1)NC(=O)C21CCOCC1,5270 ng·h/mL
2,Cc1nnc(-c2ccc(C)c(-c3ccc4c(c3)NC(=O)C43CCOCC3)c2)[nH]1,4060 ng·h/mL

# Target: Cytochrome P450 2C9 (Homo sapiens, UniProt P11712)
# Sequence (P11712 whole entry): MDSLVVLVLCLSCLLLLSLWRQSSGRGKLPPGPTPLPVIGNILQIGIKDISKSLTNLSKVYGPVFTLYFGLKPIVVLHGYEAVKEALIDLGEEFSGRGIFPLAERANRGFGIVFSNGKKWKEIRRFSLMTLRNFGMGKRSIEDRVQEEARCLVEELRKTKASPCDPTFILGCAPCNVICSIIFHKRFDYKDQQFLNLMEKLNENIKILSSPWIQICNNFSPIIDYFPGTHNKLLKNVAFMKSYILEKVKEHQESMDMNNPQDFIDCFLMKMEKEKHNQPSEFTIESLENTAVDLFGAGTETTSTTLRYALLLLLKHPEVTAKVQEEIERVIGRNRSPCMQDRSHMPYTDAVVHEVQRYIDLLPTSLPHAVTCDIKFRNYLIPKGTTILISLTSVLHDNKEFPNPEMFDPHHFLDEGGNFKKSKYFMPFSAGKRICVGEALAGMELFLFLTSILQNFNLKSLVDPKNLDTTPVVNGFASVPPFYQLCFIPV
# Assay: Inhibition of human CYP2C9
# Format: ADME
# Details: not given
row,pIC50,Structure (SMILES)
1,< 4.60,Cc1nnc(-c2ccc(C)c(-c3ccc4c(c3)NC(=O)C43CCOCC3)c2)[nH]1

# Target: Mitogen-activated protein kinase 14 (Homo sapiens, UniProt Q16539)
# Sequence (Q16539 whole entry): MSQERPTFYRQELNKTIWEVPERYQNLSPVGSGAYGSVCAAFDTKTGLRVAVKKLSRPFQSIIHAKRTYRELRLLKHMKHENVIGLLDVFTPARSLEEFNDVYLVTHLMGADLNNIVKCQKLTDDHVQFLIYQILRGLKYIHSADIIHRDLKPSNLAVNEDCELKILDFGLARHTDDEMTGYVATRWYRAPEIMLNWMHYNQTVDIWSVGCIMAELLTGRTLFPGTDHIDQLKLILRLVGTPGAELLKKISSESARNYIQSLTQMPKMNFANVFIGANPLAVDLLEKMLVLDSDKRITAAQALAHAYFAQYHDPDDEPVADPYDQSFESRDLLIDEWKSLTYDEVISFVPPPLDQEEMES
# Details: not given
row,Structure (SMILES),pIC50
1,Cc1noc(-c2ccc(C)c(-c3ccc4c(c3)NC(=O)C43CCCC3)c2)n1,6.13
2,Cc1ccc2c(NC3CC3)noc2c1-c1ccc2c(c1)NC(=O)C21CCOCC1,9.80
3,Cc1nnc(-c2ccc(C)c(-c3ccc4c(c3)NC(=O)C43CCOCC3)c2)[nH]1,8.12
4,O=C1Nc2cc(-c3cccc4c(NC5CC5)noc34)ccc2C12CCCC2,7.42

# Tested on: CHO
# Assay: Cytotoxicity against CHO cells at 200 uM
# Format: cell-based, Cricetulus griseus
# Details: chinese hamster
row,Structure (SMILES),Activity
1,Cc1nnc(-c2ccc(C)c(-c3ccc4c(c3)NC(=O)C43CCOCC3)c2)[nH]1,48%
